In ChEMBL document CHEMBL1687930 (J Med Chem, 2011):

Columns and labels:
[1] = tested on: LLC-PK1; experiment: Growth inhibition of pig LLC-PK1 cells; format: functional; settings: Sus scrofa
Outline: (§1)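 Parental lines (MDCKII, LLC-PK1) and matched Pgp-overexpressing lines (MDCKII-MDR1, about 500-fold Pgp; L-MDR1, about 25000-fold Pgp) were tested with and without the Pgp inhibitor LY335979. Each experiment was run at least in triplicate, with 8 wells per concentration. GI50 came from a nonlinear four-parameter sigmoidal concentration-response fit.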

[2] = Growth inhibition of dog MDCK2 cells in presence of P-glycoprotein inhibitor LY335979; format: functional; settings: Canis lupus familiaris, MDCK-II; outline: as §1
[3] = Growth inhibition of pig L-MDR1 cells overexpressing human P-glycoprotein in presence of P-glycoprotein inhibitor LY335979; format: functional; settings: Sus scrofa; outline: as §1
[4] = Growth inhibition of dog MDCK2-MDR1 cells overexpressing human P-glycoprotein in presence of P-glycoprotein inhibitor LY335979; format: functional; settings: Canis lupus familiaris, MDCK-II; outline: as §1
[5] = tested on: MDCK-II; experiment: Ratio of GI50 for dog MDCK2-MDR1 cells overexpressing human P-glycoprotein to GI50 for dog MDCK2 cells; format: functional, Canis lupus familiaris
[6] = target: T1, Kinesin-like protein KIF11 (Homo sapiens, UniProt P52732); experiment: Inhibition of untagged human Eg5 basal ATPase activity; settings: read-out: Ki(app)
T1 sequence (P52732 whole entry): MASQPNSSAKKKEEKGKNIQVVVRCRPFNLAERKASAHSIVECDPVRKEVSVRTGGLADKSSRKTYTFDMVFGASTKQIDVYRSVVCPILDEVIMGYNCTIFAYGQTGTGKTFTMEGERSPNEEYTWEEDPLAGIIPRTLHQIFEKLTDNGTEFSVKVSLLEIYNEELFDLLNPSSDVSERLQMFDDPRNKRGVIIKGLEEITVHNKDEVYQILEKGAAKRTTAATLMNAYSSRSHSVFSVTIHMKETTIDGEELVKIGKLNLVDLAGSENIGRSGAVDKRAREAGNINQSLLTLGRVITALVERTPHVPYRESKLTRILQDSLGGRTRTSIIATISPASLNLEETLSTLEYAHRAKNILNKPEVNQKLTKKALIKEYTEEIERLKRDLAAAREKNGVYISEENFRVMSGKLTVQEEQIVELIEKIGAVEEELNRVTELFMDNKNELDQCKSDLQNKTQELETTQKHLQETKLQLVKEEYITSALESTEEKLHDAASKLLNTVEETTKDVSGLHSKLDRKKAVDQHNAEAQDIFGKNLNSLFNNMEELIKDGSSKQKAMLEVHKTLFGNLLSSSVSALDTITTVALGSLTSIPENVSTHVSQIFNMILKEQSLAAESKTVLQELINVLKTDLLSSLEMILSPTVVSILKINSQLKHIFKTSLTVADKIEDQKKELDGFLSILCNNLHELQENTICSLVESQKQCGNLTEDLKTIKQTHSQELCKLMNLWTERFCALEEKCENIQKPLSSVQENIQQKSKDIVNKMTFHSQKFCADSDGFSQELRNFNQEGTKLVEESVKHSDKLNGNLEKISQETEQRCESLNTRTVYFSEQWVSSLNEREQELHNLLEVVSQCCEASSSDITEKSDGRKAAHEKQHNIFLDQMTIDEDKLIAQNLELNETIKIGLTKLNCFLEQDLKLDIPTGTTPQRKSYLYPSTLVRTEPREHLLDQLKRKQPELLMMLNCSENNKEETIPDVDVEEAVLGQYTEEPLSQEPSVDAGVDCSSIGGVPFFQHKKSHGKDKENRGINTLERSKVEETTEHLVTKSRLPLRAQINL

[7] = Growth inhibition of pig L-MDR1 cells overexpressing human P-glycoprotein; format: functional; settings: Sus scrofa; outline: as §1
[8] = tested on: LLC-PK1; experiment: Ratio of GI50 for pig L-MDR1 cells overexpressing human P-glycoprotein to GI50 for pig LLC-PK1 cells; format: functional, Sus scrofa
Outline: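 MDR ratio is the GI50 in L-MDR1 cells (Pgp-overexpressing) divided by the GI50 in parental LLC-PK1 cells. Each GI50 came from growth inhibition run at least in triplicate, with 8 wells per concentration, fitted by a four-parameter sigmoidal model.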

[9] = tested on: LLC-PK1; experiment: Growth inhibition of pig LLC-PK1 cells in presence of P-glycoprotein inhibitor LY335979; format: functional; settings: Sus scrofa; outline: as §1
[10] = target: T1, Kinesin-like protein KIF11; experiment: Inhibition of untagged human Eg5 microtubule-stimulated ATPase activity
[11] = Growth inhibition of dog MDCK2-MDR1 cells overexpressing human P-glycoprotein; format: functional; settings: Canis lupus familiaris, MDCK-II; outline: as §1
[12] = Growth inhibition of dog MDCK2 cells; format: functional; settings: Canis lupus familiaris, MDCK-II; outline: as §1

Structure (SMILES) | GI50 [1] [nM] | GI50 [2] [nM] | GI50 [3] [nM] | GI50 [4] [nM] | RatioGI50 [5] | Ki [6] [nM] | GI50 [7] [nM] | RatioGI50 [8] | GI50 [9] [nM] | IC50 [10] [nM] | GI50 [11] [nM] | GI50 [12] [nM]
Cc1ccc(C(SC[C@H](N)C(=O)O)(c2ccccc2)c2ccccc2)cc1 | 1050 | 80 | 490 | 120 | 3.8 | < 50 | 3830 | 3.7 | 1180 | 61.7 | 350 | 90
CC(C)(C)c1ccc(C(SC[C@H](N)C(=O)O)(c2ccccc2)c2ccccc2)cc1 | 4280 | 2480 | 13500 | 3010 | 6.8 | 429 |  | >12.5 | 5410 | 1240 | 19500 | 2860
NC(CSC(c1ccccc1)(c1ccccc1)c1ccc(C(=O)O)cc1)C(=O)O (configuration not stated) |  |  |  |  |  | 2540 |  |  |  | 14100 |  | 
N[C@@H](CSC(c1ccccc1)(c1ccccc1)c1ccccc1)C(=O)O [S-TRITYL-L-CYSTEINE] | 1060 | 890 | 3020 | 580 |  |  | 33000 |  | 1110 |  | 2300 | 860
N[C@@H](CSC(c1ccccc1)(c1ccccc1)c1ccc(I)cc1)C(=O)O | 330 | 110 | 610 | 180 | 3.4 | < 50 | 9170 | 27.6 | 440 | 19.3 | 330 | 100
CC(C)C(SC[C@H](N)C(=O)O)(c1ccccc1)c1ccccc1 |  |  |  |  |  | 175 |  |  |  | 1150 |  | 
N[C@@H](CSC(c1ccccc1)(c1ccccc1)c1ccc(C(F)(F)F)cc1)C(=O)O | 1000 | 330 | 1020 | 270 | 2.1 | < 50 | 8020 | 8 | 510 | 116 | 670 | 320
N[C@@H](CSC(c1ccccc1)(c1ccccc1)c1ccc(-c2ccccc2)cc1)C(=O)O | 77800 | 20000 | 110000 | 24500 | 3 | 1350 |  |  | 75600 | 1970 | 68500 | 22700
N[C@@H](CSC(c1ccccc1)(c1ccccc1)c1ccc(Br)cc1)C(=O)O | 3200 | 250 | 2350 | 210 | 2.7 | < 50 | 6780 | 2.1 | 2120 | 26.8 | 670 | 250
N[C@@H](CSC(c1ccccc1)(c1ccccc1)c1ccc2ccccc2c1)C(=O)O | 160 | 70 | 290 | 50 | 3.1 | < 50 | 6180 | 38.6 | 180 | 16.3 | 190 | 60
CCC(CC)C(SC[C@H](N)C(=O)O)(c1ccccc1)c1ccccc1 |  |  |  |  |  | 302 |  |  |  | 1630 |  | 
CC[C@]1(O)C[C@H]2CN(CCc3c([nH]c4ccccc34)[C@@](C(=O)OC)(c3cc4c(cc3OC)N(C=O)[C@H]3[C@@](O)(C(=O)OC)[C@H](OC(C)=O)[C@]5(CC)C=CCN6CC[C@]43[C@@H]65)C2)C1 [VINCRISTINE] | 30 | 430 |  | 340 | 40.3 |  | 2100 | 70 |  |  | 107000 | 2650
CCCCc1ccc(C(SC[C@H](N)C(=O)O)(c2ccccc2)c2ccccc2)cc1 |  |  |  |  |  | 84.2 |  |  |  | 93.3 |  | 
N[C@@H](CSC(c1ccccc1)(c1ccccc1)c1cccs1)C(=O)O |  |  |  |  |  | 58300 |  |  |  | 41700 |  | 
CCCCC(SC[C@H](N)C(=O)O)(c1ccccc1)c1ccccc1 |  |  |  |  |  | < 50 |  |  |  | 319 |  | 
CSc1ccc(C(SC[C@H](N)C(=O)O)(c2ccccc2)c2ccccc2)cc1 | 340 | 110 | 670 | 210 | 3.7 | < 50 | 11800 | 35.1 | 300 | 21.8 | 410 | 110
COc1ccc(C(SC[C@H](N)C(=O)O)(c2ccccc2)c2ccccc2)cc1 | 1660 | 240 | 1650 | 80 |  |  | 6910 |  | 2050 |  | 540 | 220
N[C@@H](CSC(c1ccccc1)(c1ccccc1)c1ccc(C2CCCCC2)cc1)C(=O)O | 47900 | 17600 | 56800 | 17900 | 2.1 | 3260 |  |  | 64900 | 1580 | 50800 | 24300
N[C@H](CSC(c1ccccc1)(c1ccccc1)c1ccccc1)C(=O)O | 940 | 920 | 4460 | 780 |  |  | 36600 |  | 1070 |  | 3150 | 610
